Assay results: ChEMBL document CHEMBL1123753, “Substituted 1,3,4-thiadiazoles with anticonvulsant activity. 3. Guanidines” (J Med Chem, 1987)

Tests used:
Mus musculus [1] = assay: Maximal metrazole seizures was determined for the inhibition of hind limb tonus in mouse 1 hr after po dosing; assay type: functional; conditions: Hindlimb
How it was run: (§1)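 Oral dosing, with seizures assessed 1 h later. The endpoint is inhibition of hind limb tonus, expressed as ED50 in mg/kg po.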

Mus musculus [2] = assay: Maximal electroshock seizures was determined for the inhibition of hind limb tonus in mouse by 1 hr after po dose; assay type: functional; conditions: Hindlimb; how it was run: as §1
[3] = Tested for the neurotoxicity in mouse rotarod test was reported 1 hr after po dosing; assay type: toxicity, organism-based; conditions: in vivo
How it was run: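 Trained mice were placed on a rotating rod 1 h after oral dosing. TD50 (mg/kg) is the dose at which 50% of animals fall off the rod, reported with its range.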

Rattus norvegicus = assay: Maximal electroshock seizures determined for the inhibition of hind limb tonus in rat 1 hr after po dosing; assay type: functional; conditions: Hindlimb; how it was run: as §1
[4] = Tested for the neurotoxicity in mouse rotarod test was reported 2 hr after po dosing; assay type: toxicity, organism-based; conditions: in vivo

Row | SMILES | ED50 (Mus musculus [1]) [mg/kg] | ED50 (Mus musculus [2]) [mg/kg] | TD50 at 1 h [3] [mg/kg] | ED50 (Rattus norvegicus) [mg/kg] | TD50 at 2 h [4] [mg/kg]
1 | CN(C1=NCCN1)c1nnc(-c2ccccc2C(F)(F)F)s1 | > 100 | > 100 | – | – | –
2 | FC(F)(F)c1ccccc1-c1nnc(NC2=NCCN2)s1 | > 100 | > 100 | – | – | –
3 | C/N=C(\N)Nc1nnc(-c2ccccc2C(F)(F)F)s1 | 44 | 49 | > 400 | – | –
4 | CCCC/N=C(\N)Nc1nnc(-c2ccccc2C(F)(F)F)s1 | 225 | 142 | – | – | –
5 | N=C(N)Nc1nnc(-c2ccccc2C(F)(F)F)s1 | 45 | 27 | 384 | 22 | –
6 | CN(C)CCC/N=C(\N)Nc1nnc(-c2ccccc2C(F)(F)F)s1 | > 100 | > 100 | – | – | –
7 | COCCC/N=C(\N)Nc1nnc(-c2ccccc2C(F)(F)F)s1 | 78 | > 100 | – | – | –
8 | N=C(NCc1ccccc1)Nc1nnc(-c2ccccc2C(F)(F)F)s1 | > 100 | > 100 | – | – | –
9 | CN(N)c1nnc(-c2ccc(-c3ccccc3)cc2)s1 | 27 | 18 | – | 16 | > 1000
10 | NC(=O)N1c2ccccc2C=Cc2ccccc21 [CARBAMAZEPINE] | 11 | 20 | – | 4 | –
11 | CCC1(c2ccccc2)C(=O)NC(=O)NC1=O [PHENOBARBITAL] | 4 | 12 | – | 9 | –
12 | O=C1NC(=O)C(c2ccccc2)(c2ccccc2)N1 [PHENYTOIN] | 8 | 8 | – | 14 | –
